Experimental data as given in ChEMBL document CHEMBL1944562, “Design, synthesis of some new (2-aminothiazol-4-yl)methylester derivatives as possible antimicrobial and antitubercular agents” (2012).
In brackets after ≈: the same amount, converted by molar mass.

Legend:
Assay type in all cases: functional
Escherichia coli [1] = experiment: Antibacterial activity against Escherichia coli ATCC 25922 after 16 to 18 hrs by […]
[2] = system: Mycolicibacterium smegmatis; experiment: Antitubercular activity against Mycobacterium smegmatis ATCC 19420 after 7 days by resazurin assay; settings: ATCC 19420, 168 h
Summary of the method: (§1)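 Middlebrook 7H9 broth with 10% OADC, culture adjusted to McFarland 2. 50 µL culture added to 150 µL fresh medium. Stocks at 2 mg/mL in DMF, tested first at 1, 10 and 100 µg/mL, then at 0.3125-5 µg/mL. DMF controls. After 7 days at 37 °C, 0.01% resazurin added. Blue-to-pink change read for MIC.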

[3] = system: Mycobacterium tuberculosis; experiment: Antitubercular activity against Mycobacterium tuberculosis H37Rv after 7 days by resazurin assay; settings: 168 h
Summary of the method: (§2)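 M. tuberculosis H37Rv ATCC 27294 grown in Middlebrook 7H9 broth with 10% OADC and adjusted to McFarland 2. Culture was diluted 1:4 into fresh medium. Compounds came from 2 mg/mL DMF stocks, screened first at 1, 10 and 100, then at 0.3125–5. DMF-only controls were included. After 7 days at 37 °C, 0.01% resazurin was added; a blue-to-pink change marked growth, and the MIC was read.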

[4] = system: Mycolicibacterium fortuitum; experiment: Antitubercular activity against Mycobacterium fortuitum ATCC 19542 after 7 days by resazurin assay; settings: ATCC 19542, 168 h; summary of the method: as §1
[5] = system: Trichophyton mentagrophytes; experiment: Antifungal activity against Trichophyton mentagrophytes at MIC after 3 to 4 days
Summary of the method: (§3)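 Fungal suspension made by transferring a loopful of culture to 3 mL saline and seeding agar plates, 20 mL agar per dish, dried 1 h at 37 °C. Punched wells loaded with test compound in DMSO at its MIC. DMSO-only control. Triplicate plates held 3-4 days at 37 °C. Inhibition zone diameter measured.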

Staphylococcus aureus [6] = experiment: Antibacterial activity against Staphylococcus aureus ATCC 25923 at […] after 3 to 4 days
Summary of the method: (§4)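 Agar well diffusion on seeded agar plates, 20 mL agar per dish, dried 1 h at 37 °C. Wells punched and loaded with test compound in DMSO at its MIC. DMSO-only control. Plates run in triplicate and kept 3-4 days at 37 °C. Inhibition zone diameter measured.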

Aspergillus fumigatus [7] = experiment: Antifungal activity against Aspergillus fumigatus NCIM N0.902 at MIC after 3 to 4 days; summary of the method: as §3
Pseudomonas aeruginosa [8] = experiment: Antibacterial activity against Pseudomonas aeruginosa ATCC 27853 at MIC after 3 to 4 days; summary of the method: as §4
[9] = system: Trichophyton mentagrophytes; experiment: Antifungal activity against Trichophyton mentagrophytes after 3 to 4 days by serial plate dilution method
Aspergillus flavus [10] = experiment: Antifungal activity against Aspergillus flavus NCIM N0.524 after 3 to 4 days by serial plate dilution method
Pseudomonas aeruginosa [11] = experiment: Antibacterial activity against Pseudomonas aeruginosa ATCC 27853 after 16 to 18 hrs by […]
Aspergillus flavus [12] = experiment: Antifungal activity against Aspergillus flavus NCIM N0.524 at MIC after 3 to 4 days; summary of the method: as §3
Klebsiella pneumoniae [13] = experiment: Antibacterial activity against Klebsiella pneumoniae at MIC after 3 to 4 days; summary of the method: as §4
Candida albicans [14] = experiment: Antifungal activity against Candida albicans at MIC after 3 to 4 days; summary of the method: as §3
[15] = system: Mycobacterium tuberculosis; experiment: Antitubercular activity against Mycobacterium tuberculosis H37Rv assessed as growth inhibition after 7 days by resazurin assay; summary of the method: as §2
Escherichia coli [16] = experiment: Antibacterial activity against Escherichia coli ATCC 25922 at MIC after 3 to 4 days; summary of the method: as §4
Klebsiella pneumoniae [17] = experiment: Antibacterial activity against Klebsiella pneumoniae after 16 to 18 hrs by […]
Talaromyces marneffei [18] = experiment: Antifungal activity against Penicillium marneffei at MIC after 3 to 4 days; summary of the method: as §3
Talaromyces marneffei [19] = experiment: Antifungal activity against Penicillium marneffei after 3 to 4 days by serial plate dilution method
Bacillus subtilis [20] = experiment: Antibacterial activity against Bacillus subtilis at MIC after 3 to 4 days; summary of the method: as §4
Candida albicans [21] = experiment: Antifungal activity against Candida albicans after 3 to 4 days by serial plate dilution method
Aspergillus fumigatus [22] = experiment: Antifungal activity against Aspergillus fumigatus NCIM N0.902 after 3 to 4 days by serial plate dilution method
Bacillus subtilis [23] = experiment: Antibacterial activity against Bacillus subtilis after 16 to 18 hrs by […]
Staphylococcus aureus [24] = experiment: Antibacterial activity against Staphylococcus aureus ATCC 25923 after 16 to 18 hrs by serial plate dilution method

Row | Compound | MIC (Escherichia coli [1]) [µg/mL] | MIC [2] [µg/mL] | MIC [3] [µg/mL] | MIC [4] [µg/mL] | diameter of the inhibition zone (DIZ) [5] [mm] | diameter of the inhibition zone (DIZ) (Staphylococcus aureus [6]) [mm] | diameter of the inhibition zone (DIZ) (Aspergillus fumigatus [7]) [mm] | diameter of the inhibition zone (DIZ) (Pseudomonas aeruginosa [8]) [mm] | MIC [9] [µg/mL] | MIC (Aspergillus flavus [10]) [µg/mL] | MIC (Pseudomonas aeruginosa [11]) [µg/mL] | diameter of the inhibition zone (DIZ) (Aspergillus flavus [12]) [mm] | diameter of the inhibition zone (DIZ) (Klebsiella pneumoniae [13]) [mm] | diameter of the inhibition zone (DIZ) (Candida albicans [14]) [mm] | growth inhibition (GI) [15] [%] | diameter of the inhibition zone (DIZ) (Escherichia coli [16]) [mm] | MIC (Klebsiella pneumoniae [17]) [µg/mL] | diameter of the inhibition zone (DIZ) (Talaromyces marneffei [18]) [mm] | MIC (Talaromyces marneffei [19]) [µg/mL] | diameter of the inhibition zone (DIZ) (Bacillus subtilis [20]) [mm] | also measured
1 | Nc1nc(COC(=O)c2c(Cl)cc(Cl)cc2Cl)cs1 | 25 (≈ 74 µM) | > 100 | 10 (≈ 29.6 µM) | > 100 | 16 | 16 | 16 | <10 | 6.25 (≈ 18.5 µM) | 6.25 (≈ 18.5 µM) | 25 (≈ 74 µM) | 16 | 11 | 16 | <90 | <10 | 12.5 (≈ 37 µM) | 16 | 6.25 (≈ 18.5 µM) | 16 | MIC (Candida albicans [21]): 6.25 µg/mL (≈ 18.5 µM); MIC (Aspergillus fumigatus [22]): 6.25 µg/mL (≈ 18.5 µM); MIC (Bacillus subtilis [23]): 6.25 µg/mL (≈ 18.5 µM); MIC (Staphylococcus aureus [24]): 6.25 µg/mL (≈ 18.5 µM)
2 | Nc1nc(COC(=O)c2ccccc2)cs1 | 25 (≈ 107 µM) | > 100 | > 100 | > 100 | <10 | 16 | <10 | <10 | 25 (≈ 107 µM) | 25 (≈ 107 µM) | 25 (≈ 107 µM) | <10 | 16 | <10 | 0 | <10 | 6.25 (≈ 26.7 µM) | <10 | 25 (≈ 107 µM) | 16 | MIC (Candida albicans [21]): 25 µg/mL (≈ 107 µM); MIC (Aspergillus fumigatus [22]): 25 µg/mL (≈ 107 µM); MIC (Bacillus subtilis [23]): 6.25 µg/mL (≈ 26.7 µM); MIC (Staphylococcus aureus [24]): 6.25 µg/mL (≈ 26.7 µM)
3 | N#Cc1cccc(C(=O)OCc2csc(N)n2)n1 | 12.5 (≈ 48 µM) | > 100 | 10 (≈ 38.4 µM) | > 100 | 11 | <10 | 11 | <10 | 12.5 (≈ 48 µM) | 6.25 (≈ 24 µM) | 25 (≈ 96.1 µM) | 16 | <10 | <10 | <90 | 11 | 25 (≈ 96.1 µM) | 16 | 6.25 (≈ 24 µM) | <10 | MIC (Candida albicans [21]): 25 µg/mL (≈ 96.1 µM); MIC (Aspergillus fumigatus [22]): 12.5 µg/mL (≈ 48 µM); MIC (Bacillus subtilis [23]): 25 µg/mL (≈ 96.1 µM); MIC (Staphylococcus aureus [24]): 25 µg/mL (≈ 96.1 µM)
4 | Nc1nc(COC(=O)c2ccc(Cl)cc2)cs1 | 6.25 (≈ 23.3 µM) | > 100 | > 100 | > 100 | 16 | 16 | 16 | 16 | 6.25 (≈ 23.3 µM) | 25 (≈ 93 µM) | 6.25 (≈ 23.3 µM) | <10 | 16 | <10 | 0 | 16 | 6.25 (≈ 23.3 µM) | <10 | 25 (≈ 93 µM) | 16 | MIC (Candida albicans [21]): 25 µg/mL (≈ 93 µM); MIC (Aspergillus fumigatus [22]): 6.25 µg/mL (≈ 23.3 µM); MIC (Bacillus subtilis [23]): 6.25 µg/mL (≈ 23.3 µM); MIC (Staphylococcus aureus [24]): 6.25 µg/mL (≈ 23.3 µM)
5 | Nc1nc(COC(=O)c2ccc(Br)cc2)cs1 | 25 (≈ 79.8 µM) | 2.5 (≈ 7.98 µM) | 2.5 (≈ 7.98 µM) | > 100 | 11 | <10 | <10 | <10 | 12.5 (≈ 39.9 µM) | 25 (≈ 79.8 µM) | 25 (≈ 79.8 µM) | <10 | 16 | 16 | <90 | <10 | 6.25 (≈ 20 µM) | <10 | 25 (≈ 79.8 µM) | <10 | MIC (Candida albicans [21]): 6.25 µg/mL (≈ 20 µM); MIC (Aspergillus fumigatus [22]): 25 µg/mL (≈ 79.8 µM); MIC (Bacillus subtilis [23]): 25 µg/mL (≈ 79.8 µM); MIC (Staphylococcus aureus [24]): 25 µg/mL (≈ 79.8 µM)
6 | Nc1nc(COC(=O)c2ccccc2[N+](=O)[O-])cs1 | 12.5 (≈ 44.8 µM) | 10 (≈ 35.8 µM) | 0.625 (≈ 2.24 µM) | 10 (≈ 35.8 µM) | <10 | 11 | <10 | <10 | 25 (≈ 89.5 µM) | 25 (≈ 89.5 µM) | 25 (≈ 89.5 µM) | <10 | 16 | <10 | 95 | 11 | 6.25 (≈ 22.4 µM) | 11 | 12.5 (≈ 44.8 µM) | 11 | MIC (Candida albicans [21]): 25 µg/mL (≈ 89.5 µM); MIC (Aspergillus fumigatus [22]): 25 µg/mL (≈ 89.5 µM); MIC (Bacillus subtilis [23]): 12.5 µg/mL (≈ 44.8 µM); MIC (Staphylococcus aureus [24]): 12.5 µg/mL (≈ 44.8 µM)
